Results taken from ChEMBL document CHEMBL4706593, “Induced protein degradation of histone deacetylases 3 (HDAC3) by proteolysis targeting chimera (PROTAC)” (Eur J Med Chem, 2020).
Activity calls are given as the source filed them. No cut-off for these calls is given here.

Experiments:
[1] = Cytotoxicity against mouse RAW264.7 cells assessed as cell survival up to 10 uM measured after 24 hrs by MTS assay relative to control; format: cell-based; conditions: read-out: Survival
Method in brief: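 RAW264.7 macrophages (ATCC, passage 5–16) grown in DMEM GlutaMAX with 10% heated FBS at 37 °C, 5% CO2. Cells seeded at 25,000 cells/cm2 and treated the next day in fresh medium with compound up to 10 μM for 24 h at 37 °C. CellTiter 96 AQueous One (MTS) reagent added for 2 h at 37 °C in the dark, absorbance read at 490 nm, expressed as % of control.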

[2] = target: Histone deacetylase 2 (Homo sapiens, UniProt Q92769); assay: Inhibition of recombinant human full-length C-terminal FLAG-tagged HDAC2 expressed in baculovirus infected Sf9 insect cells using Boc-Lys(epsilon-Ac)-AMC as substrate measured after 90 mins by fluorescence assay
Chain of Histone deacetylase 2 (Q92769 whole entry): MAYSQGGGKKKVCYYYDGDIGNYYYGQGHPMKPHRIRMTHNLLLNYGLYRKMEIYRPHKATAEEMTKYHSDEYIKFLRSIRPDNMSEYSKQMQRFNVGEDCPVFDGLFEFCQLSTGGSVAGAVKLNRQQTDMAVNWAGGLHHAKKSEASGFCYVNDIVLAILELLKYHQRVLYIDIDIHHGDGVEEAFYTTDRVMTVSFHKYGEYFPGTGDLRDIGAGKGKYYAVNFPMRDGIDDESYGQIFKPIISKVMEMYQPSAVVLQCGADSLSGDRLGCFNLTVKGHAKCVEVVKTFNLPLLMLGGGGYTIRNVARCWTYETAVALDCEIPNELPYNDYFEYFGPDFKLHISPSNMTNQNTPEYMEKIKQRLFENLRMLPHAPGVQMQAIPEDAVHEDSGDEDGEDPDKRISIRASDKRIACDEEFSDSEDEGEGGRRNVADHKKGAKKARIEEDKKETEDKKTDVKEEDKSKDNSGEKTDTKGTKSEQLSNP

[3] = target: Protein cereblon/Histone deacetylase 1 (Mus musculus) (UniProt O09106+Q8C7D2); assay: Protac activity at CRBN/HDAC1 in mouse RAW264.7 cells assessed as induction of HDAC1 degradation at 10 uM by Western blot analysis; format: cell-based
Chain of Protein cereblon/Histone deacetylase 1 (Mus musculus) (O09106 whole entry, looked up): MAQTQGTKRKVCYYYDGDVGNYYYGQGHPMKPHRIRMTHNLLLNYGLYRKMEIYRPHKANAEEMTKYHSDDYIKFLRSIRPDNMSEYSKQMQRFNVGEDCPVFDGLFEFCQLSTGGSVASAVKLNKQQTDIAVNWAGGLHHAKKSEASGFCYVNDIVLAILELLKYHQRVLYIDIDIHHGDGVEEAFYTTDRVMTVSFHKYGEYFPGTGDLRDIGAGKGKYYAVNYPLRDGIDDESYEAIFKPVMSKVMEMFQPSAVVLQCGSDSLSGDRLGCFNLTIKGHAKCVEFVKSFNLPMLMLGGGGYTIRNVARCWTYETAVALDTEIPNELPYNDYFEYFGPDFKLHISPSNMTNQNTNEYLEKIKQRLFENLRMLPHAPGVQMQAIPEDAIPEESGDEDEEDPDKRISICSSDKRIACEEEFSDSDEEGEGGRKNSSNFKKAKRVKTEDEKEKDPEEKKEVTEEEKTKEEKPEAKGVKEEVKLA
Chain of Protein cereblon/Histone deacetylase 1 (Mus musculus) (Q8C7D2 whole entry, looked up): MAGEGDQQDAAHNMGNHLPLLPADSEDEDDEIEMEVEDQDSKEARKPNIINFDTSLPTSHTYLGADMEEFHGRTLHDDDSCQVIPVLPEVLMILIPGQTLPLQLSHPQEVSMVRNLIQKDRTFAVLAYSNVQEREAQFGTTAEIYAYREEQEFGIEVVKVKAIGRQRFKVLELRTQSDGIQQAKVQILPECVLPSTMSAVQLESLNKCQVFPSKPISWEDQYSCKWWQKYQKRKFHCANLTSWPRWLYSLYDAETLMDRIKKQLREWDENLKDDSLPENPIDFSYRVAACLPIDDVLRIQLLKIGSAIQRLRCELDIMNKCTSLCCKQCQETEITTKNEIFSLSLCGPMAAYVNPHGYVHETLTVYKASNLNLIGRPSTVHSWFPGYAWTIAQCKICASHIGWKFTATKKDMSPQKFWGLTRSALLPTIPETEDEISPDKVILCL
Method in brief: (§1)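 RAW264.7 macrophages treated at 10 µM. Cells lysed in ice-cold HEPES/MgCl2/EDTA/0.5% Triton X-100 with protease inhibitors, protein by BCA, 4–12% Bis-Tris SDS-PAGE, PVDF transfer. Probed with HDAC1, HDAC2 or HDAC3 antibodies (1:2000) and β-actin, then HRP secondary and chemiluminescence. Bands quantified by densitometry as fold of untreated control, mean ± SD of 2 independent experiments.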

[4] = target: Histone deacetylase 1 (Homo sapiens, UniProt Q13547); assay: Inhibition of recombinant human C-terminal His/FLAG-tagged HDAC1 (1 to 482 residues) expressed in Sf9 insect cells using Boc-Lys(epsilon-Ac)-AMC as substrate measured after 90 mins by fluorescence assay
Chain of Histone deacetylase 1 (Q13547 whole entry, the tested form may be a part): as the sequence (O09106 whole entry, looked up) above, with K8R, E399D, D424E counted along it

[5] = target: Histone deacetylase 3/Nuclear receptor corepressor 2 (HDAC3/NCoR2) (Homo sapiens, UniProt O15379); assay: Inhibition of human recombinant C-terminal His-tagged HDAC3 (1 to 428 residues)/N-terminal GST-tagged NCOR2 (395 to 489 residues) expressed in baculovirus infected Sf9 insect cells using Boc-Lys(epsilon-Ac)-AMC as substrate measured after 90 mins by fluorescence assay
Chain of Histone deacetylase 3/Nuclear receptor corepressor 2 (HDAC3/NCoR2) (O15379 whole entry, the tested form may be a part): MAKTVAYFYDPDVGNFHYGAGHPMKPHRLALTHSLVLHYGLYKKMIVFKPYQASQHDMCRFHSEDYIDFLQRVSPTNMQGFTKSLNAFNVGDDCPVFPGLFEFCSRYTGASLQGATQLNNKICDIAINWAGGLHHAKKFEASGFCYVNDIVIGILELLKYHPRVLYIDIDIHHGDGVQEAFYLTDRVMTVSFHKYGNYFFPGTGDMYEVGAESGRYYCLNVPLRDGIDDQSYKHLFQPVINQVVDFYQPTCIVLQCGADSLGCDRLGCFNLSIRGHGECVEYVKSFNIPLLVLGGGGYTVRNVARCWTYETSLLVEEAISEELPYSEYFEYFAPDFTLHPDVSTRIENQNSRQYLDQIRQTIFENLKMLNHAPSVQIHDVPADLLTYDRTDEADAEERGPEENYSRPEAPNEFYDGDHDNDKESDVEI
Chain of Histone deacetylase 3/Nuclear receptor corepressor 2 (HDAC3/NCoR2) (Q9Y618 whole entry, further chain, the tested form may be a part): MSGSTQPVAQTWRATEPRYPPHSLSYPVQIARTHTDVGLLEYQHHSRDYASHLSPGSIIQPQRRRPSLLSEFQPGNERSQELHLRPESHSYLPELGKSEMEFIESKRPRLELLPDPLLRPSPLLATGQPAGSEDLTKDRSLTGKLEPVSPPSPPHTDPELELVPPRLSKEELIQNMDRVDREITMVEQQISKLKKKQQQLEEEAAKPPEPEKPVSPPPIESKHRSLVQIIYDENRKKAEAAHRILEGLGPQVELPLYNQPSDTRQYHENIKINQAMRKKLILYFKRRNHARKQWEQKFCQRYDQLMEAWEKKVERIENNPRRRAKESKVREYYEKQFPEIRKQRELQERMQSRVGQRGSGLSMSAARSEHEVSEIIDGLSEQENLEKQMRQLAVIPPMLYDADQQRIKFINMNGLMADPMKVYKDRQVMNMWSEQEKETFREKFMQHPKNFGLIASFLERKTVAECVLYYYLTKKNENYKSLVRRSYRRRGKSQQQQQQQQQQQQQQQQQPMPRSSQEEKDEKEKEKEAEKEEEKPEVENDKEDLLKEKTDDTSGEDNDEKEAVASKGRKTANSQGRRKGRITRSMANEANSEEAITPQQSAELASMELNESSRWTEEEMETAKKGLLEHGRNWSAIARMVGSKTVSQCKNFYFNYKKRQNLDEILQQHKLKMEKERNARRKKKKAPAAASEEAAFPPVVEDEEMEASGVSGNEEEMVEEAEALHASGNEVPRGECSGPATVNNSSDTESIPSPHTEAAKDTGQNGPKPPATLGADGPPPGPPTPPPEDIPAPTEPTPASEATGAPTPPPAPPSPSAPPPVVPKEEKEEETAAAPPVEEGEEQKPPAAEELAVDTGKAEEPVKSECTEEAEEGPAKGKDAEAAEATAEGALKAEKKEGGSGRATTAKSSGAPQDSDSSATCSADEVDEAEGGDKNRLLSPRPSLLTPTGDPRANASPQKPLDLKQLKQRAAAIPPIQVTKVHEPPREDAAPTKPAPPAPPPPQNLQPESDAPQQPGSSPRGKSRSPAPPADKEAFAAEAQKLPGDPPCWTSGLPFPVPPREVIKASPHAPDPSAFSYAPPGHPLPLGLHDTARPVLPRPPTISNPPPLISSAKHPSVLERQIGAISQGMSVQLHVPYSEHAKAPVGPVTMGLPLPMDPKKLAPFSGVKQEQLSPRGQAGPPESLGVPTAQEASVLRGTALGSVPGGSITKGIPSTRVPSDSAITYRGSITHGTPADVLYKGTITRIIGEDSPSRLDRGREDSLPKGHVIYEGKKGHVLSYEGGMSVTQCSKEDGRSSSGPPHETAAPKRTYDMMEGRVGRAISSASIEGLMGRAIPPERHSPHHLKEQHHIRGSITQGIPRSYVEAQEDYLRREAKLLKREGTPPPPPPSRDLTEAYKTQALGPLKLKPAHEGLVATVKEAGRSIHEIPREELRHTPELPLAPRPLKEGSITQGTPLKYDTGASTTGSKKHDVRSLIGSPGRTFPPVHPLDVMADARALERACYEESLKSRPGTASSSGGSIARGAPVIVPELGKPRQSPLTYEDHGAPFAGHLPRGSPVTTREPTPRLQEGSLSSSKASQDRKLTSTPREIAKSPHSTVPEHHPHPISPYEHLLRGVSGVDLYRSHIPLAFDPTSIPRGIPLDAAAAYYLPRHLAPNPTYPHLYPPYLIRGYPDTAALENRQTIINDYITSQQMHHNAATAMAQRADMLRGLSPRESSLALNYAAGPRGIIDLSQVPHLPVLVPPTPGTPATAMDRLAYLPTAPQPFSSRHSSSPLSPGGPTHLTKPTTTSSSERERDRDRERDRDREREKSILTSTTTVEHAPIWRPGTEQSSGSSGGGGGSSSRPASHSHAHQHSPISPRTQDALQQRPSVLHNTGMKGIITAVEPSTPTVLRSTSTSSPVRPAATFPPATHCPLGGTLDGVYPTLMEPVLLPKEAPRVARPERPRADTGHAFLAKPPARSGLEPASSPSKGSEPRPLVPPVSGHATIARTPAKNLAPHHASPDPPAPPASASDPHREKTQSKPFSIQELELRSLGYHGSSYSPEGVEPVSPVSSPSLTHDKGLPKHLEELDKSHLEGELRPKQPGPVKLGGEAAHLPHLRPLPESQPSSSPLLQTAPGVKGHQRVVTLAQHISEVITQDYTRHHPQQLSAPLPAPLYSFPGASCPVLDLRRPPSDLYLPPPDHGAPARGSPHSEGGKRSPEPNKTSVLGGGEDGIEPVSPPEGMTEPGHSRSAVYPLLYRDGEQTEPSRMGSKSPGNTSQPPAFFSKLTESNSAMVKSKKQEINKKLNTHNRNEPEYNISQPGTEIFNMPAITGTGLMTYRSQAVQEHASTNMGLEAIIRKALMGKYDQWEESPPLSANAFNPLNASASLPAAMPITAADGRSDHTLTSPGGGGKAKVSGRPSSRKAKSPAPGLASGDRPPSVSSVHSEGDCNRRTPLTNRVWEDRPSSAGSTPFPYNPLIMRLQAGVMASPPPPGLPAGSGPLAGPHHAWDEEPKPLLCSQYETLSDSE
Method in brief: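 Incubated with inhibitor dilutions (in 10% DMSO/buffer) and Boc-Lys(ε-Ac)-AMC, 90 min at 37 °C. Stopped with trypsin plus 200 µM vorinostat, 30 min at 37 °C.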

[6] = target: Protein cereblon/Histone deacetylase 3 (Mus musculus) (UniProt O88895+Q8C7D2); assay: Protac activity at CRBN/HDAC3 in mouse RAW264.7 cells assessed as induction of HDAC3 degradation at 10 uM by Western blot analysis; format: cell-based; method in brief: as §1
Chain of Protein cereblon/Histone deacetylase 3 (Mus musculus) (O88895 whole entry, looked up): as the sequence (O15379 whole entry, the tested form may be a part) above, with N241S counted along it
Chain of Protein cereblon/Histone deacetylase 3 (Mus musculus) (Q8C7D2 whole entry, looked up): as the sequence (Q8C7D2 whole entry, looked up) above

[7] = target: Protein cereblon/Histone deacetylase 2 (Mus musculus) (UniProt P70288+Q8C7D2); assay: Protac activity at CRBN/HDAC2 in mouse RAW264.7 cells assessed as induction of HDAC2 degradation at 10 uM by Western blot analysis; format: cell-based; method in brief: as §1
Chain of Protein cereblon/Histone deacetylase 2 (Mus musculus) (P70288 whole entry, looked up): as the sequence (Q92769 whole entry) above, with V289A, T477P, T480A counted along it
Chain of Protein cereblon/Histone deacetylase 2 (Mus musculus) (Q8C7D2 whole entry, looked up): as the sequence (Q8C7D2 whole entry, looked up) above

[8] = Down regulation of NFkappaB p65 expression in LPS/IFNgamma-induced mouse RAW264.7 cells at 10 uM incubated for 20 hrs followed by LPS/IFNgamma stimulation and measured after 4 hrs by Western blot analysis; conditions: raw264.7, 24 h
Method in brief: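 RAW264.7 cells treated and NF-κB p65 protein measured by western blot with p65 antibody (1:2500), β-actin loading control, HRP secondary and chemiluminescent detection.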

SMILES: Nc1ccccc1NC(=O)c1ccc(NC(=O)CCCCNc2cccc3c2C(=O)N(C2CCC(=O)NC2=O)C3=O)cc1 (centres undefined)
- viability at 24 h [1]: > 80%
- IC50 [2]: 1000 nM
- Activity [3]: inactive
- IC50 [4]: 420 nM
- IC50 [5]: 1000 nM

SMILES: Nc1ccccc1NC(=O)c1ccc(NC(=O)CCCNc2cccc3c2C(=O)N(C2CCC(=O)NC2=O)C3=O)cc1 (centres undefined)
- viability at 24 h [1]: > 80%
- IC50 [2]: 1200 nM
- Activity [3]: inactive
- Activity [6]: Active
- IC50 [4]: 360 nM
- IC50 [5]: 870 nM

SMILES: Nc1ccccc1NC(=O)c1ccc(NC(=O)CCCCCNc2cccc3c2C(=O)N(C2CCC(=O)NC2=O)C3=O)cc1 (centres undefined)
- viability at 24 h [1]: > 80%
- IC50 [2]: 970 nM
- Activity [7]: Active
- Activity [3]: inactive
- IC50 [4]: 220 nM
- IC50 [5]: 540 nM

SMILES: Nc1cccc2c1CN(C1CCC(=O)NC1=O)C2=O (centres undefined) [LENALIDOMIDE]
- Activity [8]: Toxic

SMILES: O=C1CCC(N2C(=O)c3ccccc3C2=O)C(=O)N1 (centres undefined) [THALIDOMIDE]
- Activity [8]: Toxic
